Experimental data published in ChEMBL document CHEMBL1240446, “Synthesis and biological activities of novel amine-derived bis-azoles as potential antibacterial and antifungal agents” (2010).
Values after ≈ are worked out from the molar mass of the structure shown.

How the values were obtained:
Type in all cases: functional
Escherichia coli = test: Antibacterial activity against Escherichia coli ATCC 25922 after 24 hrs by micro-broth dilution method; details: ATCC 25922, 24 h
Method in brief: (§1)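 MIC by broth microdilution following NCCLS methods. Inoculum adjusted in sterile saline to 1×10^4–1×10^5 CFU. Compounds from DMSO stocks, two-fold serial dilutions in Mueller-Hinton broth at 256 down to 0.25 µg/mL. Incubation 37 °C, 24 h. DMSO solvent control at matching dilutions. Growth read visually and spectrophotometrically. MIC is the lowest concentration arresting growth.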

Pseudomonas aeruginosa = test: Antibacterial activity against Pseudomonas aeruginosa ATCC 27853 after 24 hrs by micro-broth dilution method; details: ATCC 27853, 24 h; method in brief: as §1
Staphylococcus aureus [1] = test: Antibacterial activity against Staphylococcus aureus ATCC 29213 after 24 hrs by micro-broth dilution method; details: ATCC 29213, 24 h
Method in brief: (§2)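 Broth microdilution per NCCLS in Mueller-Hinton broth. Inoculum adjusted in sterile saline to 1×10^4–1×10^5 CFU. Compounds taken from DMSO stocks and serially diluted two-fold to final 256–0.25 µg/mL (11 levels). Incubation 37 °C, 24 h, with a DMSO solvent control. Growth read visually and spectrophotometrically. MIC is the lowest concentration that arrests growth.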

Bacillus subtilis = test: Antibacterial activity against Bacillus subtilis ATCC 21216 after 24 hrs by micro-broth dilution method; details: ATCC 21216, 24 h; method in brief: as §1
Candida albicans = test: Antifungal activity against Candida albicans ATCC 76615 after 24 hrs by micro-broth dilution method; details: ATCC 76615, 24 h
Method in brief: (§3)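 Broth microdilution per NCCLS. Spore suspension in sterile distilled water, taken from 1-day-old cultures on Sabouraud agar, final 1–5×10^3 spores/mL. Compounds diluted from stocks in RPMI 1640 to eleven concentrations, 0.25–256 µg/mL. Incubation 35 °C, 24 h. Growth scored visually and spectrophotometrically. MIC is the lowest concentration arresting fungal growth.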

Bacillus = test: Antibacterial activity against Bacillus proteus ATCC 13315 after 24 hrs by micro-broth dilution method; details: ATCC 13315, 24 h; method in brief: as §1
Staphylococcus aureus [2] = test: Antibacterial activity against methicillin-resistant Staphylococcus aureus N315 after 24 hrs by micro-broth dilution method; details: N315, 24 h; method in brief: as §2
Aspergillus fumigatus = test: Antifungal activity against Aspergillus fumigatus ATCC 96918 after 24 hrs by micro-broth dilution method; details: ATCC 96918, 24 h; method in brief: as §3

Structure (SMILES) | MIC (Escherichia coli) [µg/mL] | MIC (Pseudomonas aeruginosa) [µg/mL] | MIC (Staphylococcus aureus [1]) [µg/mL] | MIC (Bacillus subtilis) [µg/mL] | MIC (Candida albicans) [µg/mL] | MIC (Bacillus) [µg/mL] | MIC (Staphylococcus aureus [2]) [µg/mL] | MIC (Aspergillus fumigatus) [µg/mL]
Cc1cc2ncn(CCN(CCn3cnc4cc(C)c(C)cc43)Cc3ccc(Cl)cc3Cl)c2cc1C | 16 (≈ 30.7 µM) | 128 (≈ 246 µM) | 128 (≈ 246 µM) | 64 (≈ 123 µM) | > 256 | 32 (≈ 61.5 µM) | > 256 | > 256
Clc1ccc(CN(CCn2cncn2)CCn2cncn2)cc1Cl | 32 (≈ 87.4 µM) | 64 (≈ 175 µM) | 64 (≈ 175 µM) | 32 (≈ 87.4 µM) | > 256 | 0.5 (≈ 1.37 µM) | 256 (≈ 699 µM) | > 256
Cl.Fc1ccc(CN(CCn2ccnc2)CCn2ccnc2)c(F)c1 | 16 | 64 | 16 | 8 | 128 | 32 | 16 | > 256
Clc1ccc(CN(CCn2cncn2)CCn2cncn2)c(Cl)c1.O=[N+]([O-])O | 64 | 16 | 32 | 128 | 0.25 | 8 | 256 | 128
Clc1ccc(CN(CCn2ccnc2)CCn2ccnc2)cc1 | 32 (≈ 97 µM) | 64 (≈ 194 µM) | 64 (≈ 194 µM) | 64 (≈ 194 µM) | > 256 | 128 (≈ 388 µM) | 64 (≈ 194 µM) | > 256
Clc1ccc(CN(CCn2ccnc2)CCn2ccnc2)cc1Cl | 16 (≈ 43.9 µM) | 64 (≈ 176 µM) | 16 (≈ 43.9 µM) | 16 (≈ 43.9 µM) | > 256 | 64 (≈ 176 µM) | 32 (≈ 87.8 µM) | 64 (≈ 176 µM)
Fc1ccc(CN(CCn2ccnc2)CCn2ccnc2)c(F)c1.O=[N+]([O-])O | 32 | 64 | 32 | 16 | 128 | 64 | 32 | > 256
OCCN(CCO)Cc1ccc(F)cc1F | 128 (≈ 554 µM) | 256 (≈ 1110 µM) | 256 (≈ 1110 µM) | 256 (≈ 1110 µM) | 256 (≈ 1110 µM) | 256 (≈ 1110 µM) | > 256 | > 256
OC(Cn1cncn1)(Cn1cncn1)c1ccc(F)cc1F [FLUCONAZOLE] | – | – | – | – | 0.5 (≈ 1.63 µM) | – | – | 256 (≈ 836 µM)
Cl.Clc1ccc(CN(CCn2ccnc2)CCn2ccnc2)cc1Cl | 4 | 32 | 4 | 4 | > 256 | 16 | 8 | 32
Cl.Clc1ccc(CN(CCn2cncn2)CCn2cncn2)cc1Cl | 32 | 32 | 32 | 16 | 128 | 0.25 | 32 | 256
CCn1cc(C(=O)O)c(=O)c2cc(F)c(N3CCNCC3)cc21 [NORFLOXACIN] | 0.5 (≈ 1.57 µM) | 2 (≈ 6.26 µM) | 0.25 (≈ 0.783 µM) | 1 (≈ 3.13 µM) | – | 1 (≈ 3.13 µM) | 0.25 (≈ 0.783 µM) | –
OCCN(CCO)Cc1ccccc1Cl | > 256 | > 256 | > 256 | > 256 | > 256 | 256 (≈ 1110 µM) | > 256 | > 256
O=C(N[C@H](CO)[C@H](O)c1ccc([N+](=O)[O-])cc1)C(Cl)Cl [CHLORAMPHENICOL] | 8 (≈ 24.8 µM) | 64 (≈ 198 µM) | 8 (≈ 24.8 µM) | 8 (≈ 24.8 µM) | – | 8 (≈ 24.8 µM) | 16 (≈ 49.5 µM) | –
Clc1ccc(CN(CCn2cncn2)CCn2cncn2)cc1 | 256 (≈ 772 µM) | 16 (≈ 48.2 µM) | > 256 | > 256 | > 256 | 128 (≈ 386 µM) | > 256 | > 256
Fc1ccc(CN(CCn2cnc3ccccc32)CCn2cnc3ccccc32)c(F)c1 | 128 (≈ 297 µM) | > 256 | 64 (≈ 148 µM) | 64 (≈ 148 µM) | > 256 | 64 (≈ 148 µM) | > 256 | > 256
